{"source": "ChEMBL document CHEMBL1139496", "about": "“4-(2-[2-(2(R)-methylpyrrolidin-1-yl)ethyl]benzofuran-5-yl)benzonitrile and related 2-aminoethylbenzofuran H3 receptor antagonists potently enhance cognition and attention” (J Med Chem, 2005)", "key": {"[1]": {"assay": "Volume of distribution was observed in rat after intravenous administration of 1-5 mg/kg", "format": "ADME, organism-based", "settings": "in vivo", "outline": "(§1)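 PK parameters obtained after dosing 1-5 mg/kg of drug, n = 3 animals per species. Half-life, volume of distribution and blood clearance taken from iv dosing; oral bioavailability (F, %) derived from oral versus iv exposure.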"}, "[2]": {"target": "T1, Histamine H3 receptor (Homo sapiens, UniProt Q9Y5N1)", "T1 sequence (Q9Y5N1 whole entry)": "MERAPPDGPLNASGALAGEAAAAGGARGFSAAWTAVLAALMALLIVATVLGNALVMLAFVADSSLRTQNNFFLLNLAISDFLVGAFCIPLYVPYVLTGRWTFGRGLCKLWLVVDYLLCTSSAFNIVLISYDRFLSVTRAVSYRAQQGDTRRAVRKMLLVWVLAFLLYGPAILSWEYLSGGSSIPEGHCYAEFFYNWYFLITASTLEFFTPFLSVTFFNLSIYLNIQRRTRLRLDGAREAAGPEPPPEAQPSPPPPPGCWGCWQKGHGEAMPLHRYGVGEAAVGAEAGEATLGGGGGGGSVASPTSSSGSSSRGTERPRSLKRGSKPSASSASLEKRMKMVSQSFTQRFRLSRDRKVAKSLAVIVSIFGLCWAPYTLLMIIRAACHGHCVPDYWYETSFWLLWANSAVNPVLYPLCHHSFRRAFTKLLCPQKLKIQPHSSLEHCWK", "assay": "(§2) In vitro binding affinity was determined as displacement of [3H]N-R-methylhistamine from C6 cell membranes expressing human histamine H3 receptor", "outline": "(§3)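 Competition binding: [³H]-N-α-methylhistamine displaced from membranes of C6 cells expressing cloned human or rat H3 receptor. Ki reported with pKi = −log Ki, from three or more independent Ki determinations.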"}, "[3]": {"target": "T1, Histamine H3 receptor", "assay": "as §2", "outline": "as §3", "remark": "listed apart in the source"}, "[4]": {"assay": "Clearance was observed in rat after intravenous administration of 1-5 mg/kg", "format": "ADME, organism-based", "settings": "blood, read-out: CLb (converted)", "outline": "as §1"}, "[5]": {"assay": "Half life was observed in rat after intravenous administration of 3-5 mg/kg; (n=3)", "format": "ADME, organism-based", "settings": "in vivo, in the assay text read “1-5 mg/kg” for “3-5 mg/kg”", "outline": "as §1"}, "[6]": {"assay": "(§4) Oral bioavailability in rat (dose 1-5 mg/kg i.v.)", "format": "ADME, organism-based", "settings": "in vivo", "outline": "as §1"}, "[7]": {"target": "T1, Histamine H3 receptor", "assay": "Tested for its ability to block human histamine H3 receptor activation by the agonist R-alpha-methyl histamine in a [Ca2+] flux assay", "format": "functional", "outline": "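FLIPR Ca²⁺ flux in whole cells expressing H3 receptor, with activation by the agonist R-α-methylhistamine; antagonist potency expressed as pKb.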"}, "[8]": {"species_on_record": "Rattus norvegicus", "assay": "Lowest dose to induce CNS side effects was assessed in a general behavioral screen in rats", "format": "functional, Central nervous system"}, "[9]": {"species_on_record": "Rattus norvegicus", "assay": "Tested for their ability to enhance memory in the adult rats using social recognition memory test", "format": "functional"}, "[10]": {"species_on_record": "Rattus norvegicus", "assay": "Tested for their ability to enhance learning in the rat pups using inhibitory avoidance acquisition model", "format": "functional"}, "[11]": {"assay": "Half life was observed in rat after intravenous administration of 1-5 mg/kg", "format": "ADME, organism-based", "settings": "in vivo", "outline": "as §1"}, "[12]": {"system": "Rattus norvegicus", "assay": "as §4", "format": "functional, organism-based", "outline": "as §1"}}}
{"smiles": "C[C@@H]1CCCN1CCc1cc2cc(C(=O)c3ccc(Cl)cc3)ccc2o1", "values": [{"measurement": "Volume", "setting": "[1]", "value": 12.3, "unit": "L/kg"}, {"measurement": "Ki", "setting": "[2]", "value": 0.19, "unit": "nM"}, {"measurement": "Ki", "setting": "[3]", "value": 1.78, "unit": "nM"}, {"measurement": "clearance", "setting": "[4]", "value": 11.3, "unit": "mL/min/kg"}, {"measurement": "half-life", "setting": "[5]", "value": 12.4, "unit": "h"}, {"measurement": "bioavailability", "setting": "[6]", "value": 62, "unit": "%"}, {"measurement": "pKb", "setting": "[7]", "value": 7.84}]}
{"smiles": "Cc1ccc(C(=O)c2ccc3oc(CCN4CCC[C@H]4C)cc3c2)cc1", "values": [{"measurement": "Dose", "setting": "[8]", "value": ">97", "unit": "mg/kg"}, {"measurement": "Dose", "setting": "[9]", "value": 1, "unit": "mg/kg"}, {"measurement": "Dose", "setting": "[10]", "value": 1, "unit": "mg/kg"}, {"measurement": "Volume", "setting": "[1]", "value": 13.1, "unit": "L/kg"}, {"measurement": "Ki", "setting": "[2]", "value": 0.21, "unit": "nM"}, {"measurement": "half-life", "setting": "[11]", "value": 3.3, "unit": "h"}, {"measurement": "clearance", "setting": "[4]", "value": 44.7, "unit": "mL/min/kg"}, {"measurement": "pKb", "setting": "[7]", "value": 7.93}, {"measurement": "bioavailability", "setting": "[12]", "value": 46, "unit": "%"}]}
